These results are taken from ChEMBL document CHEMBL2412964, “Discovery of novel tetrahydro-pyrazolo [4,3-c] pyridines for the treatment of neuropathic pain: synthesis and neuropharmacology” (Eur J Med Chem, 2013).

Data set [1] deals with Rattus norvegicus. Kind of data set: Antinociceptive activity in Wistar rat chronic constriction injury model assessed as reversal of tactile allodynia at 100 mg/kg, ip after 60 mins (reference value: 1.3 +/- 0.3%). Format: functional. The following applies: route intraperitoneal.
In data set [2] the test system is Rattus norvegicus. Put plainly: Antinociceptive activity in Wistar rat partial sciatic nerve ligation model assessed as reversal of tactile allodynia at 100 mg/kg, ip after 120 mins relative to control. In kind it is functional. To be noted: route intraperitoneal.
For data set [3], the system named is Mus musculus. Put plainly: Anticonvulsant activity in ip dosed Swiss albino mouse assessed as protection against picrotoxin-induced seizure administered 30 mins prior to picrotoxin-challenge measured after 0.5 hrs. In kind it is functional. The following applies: read-out: MED. The procedure, abridged:
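Mice, either sex, 20-25 g, given compound i.p. at 30, 100 and 300 mg/kg. Thirty minutes later, picrotoxin 3.15 mg/kg was injected s.c. in 0.01 mL/g body weight. Animals were isolated and watched for 45 min for a threshold convulsion, and protection was scored as its absence. Examined at 0.5 and 4 h. Value reported is the minimum dose active in half or more of the mice (n = 3).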

The test system of data set [4] is Mus musculus. Put plainly: Antinociceptive activity in Swiss albino mouse assessed as inhibition of formalin-induced flinching at 100 mg/kg administered 30 mins prior to test measured for 10 to 30 mins relative to control. In kind it is functional.
Data set [5] concerns Radical scavenging activity. Kind of data set: Antioxidant activity assessed as DPPH radical scavenging activity after 20 mins […]. Format: functional. The method, boiled down:
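Compounds mixed with methanolic DPPH (final 300 µM) in microplate; after 20 min absorbance at 517 nm read; methanolic DPPH as control. % scavenging = (A DPPH − A DPPH+compound)/A DPPH × 100; dose–response curve used for IC50.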

Data set [6] has as its system Rattus norvegicus. Kind of data set: Antinociceptive activity in Wistar rat partial sciatic nerve ligation model assessed as reversal of spontaneous pain response at 100 mg/kg, ip after 30 mins (reference value: 3.2 +/- 0.3%). In kind it is functional. The following applies: route intraperitoneal.
For data set [7], the system named is Mus musculus. Kind of data set: Antinociceptive activity in Swiss albino mouse assessed as inhibition of acetic acid-induced writhing at 100 mg/kg administered 30 mins prior to acetic acid-challenge measured for 30 mins relative to control. In kind it is functional. The procedure, abridged:
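Swiss albino mice (20–25 g, either sex); writhing induced by i.p. 0.1 mL of 2.0% v/v acetic acid given half an hour after test compound dosing.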
(In general: In writhing tests, fewer writhes than in controls are read as antinociception.)

Data set [8] concerns Rattus norvegicus. Kind of data set: Antinociceptive activity in Wistar rat partial sciatic nerve ligation model assessed as reversal of mechanical allodynia at 100 mg/kg, ip after 30 mins (reference value: 2.9 +/- 0.3%). In kind it is functional. To be noted: route intraperitoneal.
The next data set addresses Cannabinoid receptor 1 (Rattus norvegicus, UniProt P20272). Put plainly: Displacement of [3H]CP55940 from CB1 receptor in rat brain homogenate after 90 mins. Format: tissue-based. The method, boiled down:
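Rat brain (CB1) or spleen (CB2) membranes, homogenized in tris/NaCl/MgCl2 pH 7.4, competed against 0.5 nM [3H]CP55940 in 50 mM Tris-HCl, 2 mM EDTA, 5 mM MgCl2, 0.2 mg/mL BSA, pH 7.4; 90 min incubation. Nonspecific binding with 1 µM WIN (CB1) or 1 µM SR144528 (CB2); triplicates averaged.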
Background: Displacement assays read how much labelled ligand stays bound in the presence of the test substance.

Data set [9] is filed under the species Rattus norvegicus. Kind of data set: Neuroprotective activity in Wistar rat chronic constriction injury model assessed as inhibition of nitric oxide production in sciatic nerve after 2 hrs by Griess method relative to control. In kind it is functional. The procedure, abridged: (§1)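 Wistar rats of either sex (200-250 g) with chronic constriction of the left sciatic nerve. On day 9 post-injury, compound given i.p. in 30% v/v PEG 400; tissue taken 2 h after dosing. Nitrate reduced to nitrite, nitrite measured colorimetrically with Griess reagent against a standard curve. Results expressed as percentage of vehicle-treated control; n = 4.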
In general terms: The Griess reaction detects nitrite, a stable product of nitric oxide.

In data set [10] the test system is Rattus norvegicus. Put plainly: Antinociceptive activity in ip dosed Wistar rat partial sciatic nerve ligation model assessed as reversal of mechanical allodynia after 30 mins. In kind it is functional. The following applies: 0.5 h. The procedure, abridged: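 Wistar rats (200–250 g) with nerve injury, compounds i.p. in 30% v/v PEG 400; dose–response curves in each sensory test (spontaneous pain and cold allodynia as paw withdrawal duration; tactile allodynia and hyperalgesia as withdrawal threshold). ED50 linearly interpolated between doses just above and below 50% response; time of peak effect recorded.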

Data set [11] concerns Rattus norvegicus. Kind of data set: Antinociceptive activity in Wistar rat chronic constriction injury model assessed as reversal of cold allodynia at 100 mg/kg, ip after 60 mins (reference value: 6.3 +/- 1.9%). In kind it is functional. To be noted: route intraperitoneal.
The subject of data set [12] is Mus musculus. Put plainly: Antiinflammatory activity in Swiss albino mouse assessed as inhibition of LPS-induced TNFalpha production at 100 mg/kg, ip administered 30 mins prior to LPS-challenge measured after 90 mins by ELISA relative to control. The following applies: route intraperitoneal. Format: functional. The procedure, abridged: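 Swiss albino mice (20–25 g, either sex) dosed i.p. with 100 mg/kg in 10 mL/kg; LPS 1.0 mg/kg in sterile PBS i.p. given 30 min later. Blood taken 90 min after LPS, plasma TNF measured by ELISA, expressed as % inhibition versus vehicle-treated control; n = 4, one-way ANOVA with Dunnett's test.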

The species named for data set [13] is Rattus norvegicus. Put plainly: Neuroprotective activity in Wistar rat chronic constriction injury model assessed as inhibition of nitric oxide production in brain after 2 hrs by Griess method relative to control. Format: functional. The procedure, abridged: as §1
The target of data set [14] is Cathepsin S (Homo sapiens) (UniProt P25774). Kind of data set: Inhibition of human recombinant cathepsin S using Z-Val-Val-Arg-AMC as substrate at 50 uM preincubated for 10 mins prior to substrate addition measured after 30 mins by fluorescence spectrophotometric analysis relative to control.
The test system of data set [15] is Mus musculus. Kind of data set: Neurotoxicity in Swiss albino mouse assessed as minimal motor impairment at 300 mg/kg after 4 hrs by rotarod test. In kind it is toxicity, organism-based. Set-up: dose 300 mg/kg. The following applies: in vivo. The procedure, abridged: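 Swiss albino mice of either sex, 20-25 g, dosed at 30, 100 and 300 mg/kg, three per group. Minimal motor impairment scored by rotarod at 0.5 and 4.0 h after dosing. Reported value is the lowest dose giving impairment in half or more of the mice.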

Data set [16] concerns Rattus norvegicus. Put plainly: Antinociceptive activity in Wistar rat chronic constriction injury model assessed as reversal of tactile allodynia at 100 mg/kg, ip after 120 mins (reference value: 4.1 +/- 2.1%). In kind it is functional. To be noted: route intraperitoneal.
Data set [17] relates to Rattus norvegicus. Kind of data set: Antinociceptive activity in Wistar rat partial sciatic nerve ligation model assessed as reversal of cold allodynia at 100 mg/kg, ip after 120 mins (reference value: 1.5 +/- 0.5%). In kind it is functional. To be noted: route intraperitoneal.
Data set [18] has as its system Mus musculus. Put plainly: Antinociceptive activity in Swiss albino mouse assessed as inhibition of formalin-induced flinching at 100 mg/kg administered 30 mins prior to test measured up to 5 mins relative to control. Format: functional.
For data set [19], the system named is Rattus norvegicus. Put plainly: Antinociceptive activity in Wistar rat chronic constriction injury model assessed as reversal of mechanical allodynia at 100 mg/kg, ip after 60 mins (reference value: 4.9 +/- 1.0%). Format: functional. The following applies: route intraperitoneal.
In data set [20] the test system is Rattus norvegicus. Put plainly: Antinociceptive activity in Wistar rat partial sciatic nerve ligation model assessed as reversal of spontaneous pain response at 100 mg/kg, ip after 120 mins (reference value: 1.2 +/- 0.1%). Format: functional. To be noted: route intraperitoneal.
Data set [21] deals with Rattus norvegicus. Kind of data set: Antinociceptive activity in Wistar rat partial sciatic nerve ligation model assessed as reversal of spontaneous pain response at 100 mg/kg, ip after 60 mins (reference value: 2.9 +/- 0.3%). Format: functional. The following applies: route intraperitoneal.
In data set [22] the test system is Rattus norvegicus. Put plainly: Antinociceptive activity in Wistar rat partial sciatic nerve ligation model assessed as reversal of tactile allodynia at 100 mg/kg, ip after 60 mins (reference value: 12.5 +/- 1.2%). To be noted: route intraperitoneal. Format: functional.
Data set [23] deals with Rattus norvegicus. Kind of data set: Antinociceptive activity in Wistar rat partial sciatic nerve ligation model assessed as reversal of cold allodynia at 100 mg/kg, ip after 60 mins (reference value: 2.5 +/- 0.3%). Format: functional. The following applies: route intraperitoneal.

pIC50: −log10 of the molar value.

Chain of Cannabinoid receptor 1 (P20272 whole entry): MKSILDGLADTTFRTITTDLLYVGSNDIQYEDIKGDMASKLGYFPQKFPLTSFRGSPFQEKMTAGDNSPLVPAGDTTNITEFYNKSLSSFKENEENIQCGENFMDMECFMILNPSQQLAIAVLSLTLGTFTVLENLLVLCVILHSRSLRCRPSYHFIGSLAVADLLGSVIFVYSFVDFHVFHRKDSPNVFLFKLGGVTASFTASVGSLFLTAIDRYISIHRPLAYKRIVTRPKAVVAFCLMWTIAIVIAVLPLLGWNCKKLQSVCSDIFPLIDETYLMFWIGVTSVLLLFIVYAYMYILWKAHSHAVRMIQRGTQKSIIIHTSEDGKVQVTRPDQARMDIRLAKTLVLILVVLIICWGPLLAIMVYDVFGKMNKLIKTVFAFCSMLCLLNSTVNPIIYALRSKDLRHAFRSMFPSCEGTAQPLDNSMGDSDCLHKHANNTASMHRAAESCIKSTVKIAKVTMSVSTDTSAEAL
Chain of Cathepsin S (Homo sapiens) (P25774 115-331 limits assumed): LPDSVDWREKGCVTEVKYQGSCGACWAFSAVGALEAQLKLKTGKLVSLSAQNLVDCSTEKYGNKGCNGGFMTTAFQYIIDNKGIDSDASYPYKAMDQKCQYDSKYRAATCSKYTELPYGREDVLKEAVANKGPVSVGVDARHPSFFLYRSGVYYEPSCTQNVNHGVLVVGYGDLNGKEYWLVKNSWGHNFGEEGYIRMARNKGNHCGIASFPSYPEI

Regarding `CCN1CCc2c(c(C(C)(C)C)nn2C(=O)Nc2ccc(C)cc2C)C1`, the Activity in the data set with Rattus norvegicus [1] was 54.5%; in the data set with Rattus norvegicus [2] it was 88.4%; in the data set on Rattus norvegicus [6] it was 89.9%; in the data set with Rattus norvegicus [8], 62.3%; in the data set on Rattus norvegicus [11] it was 50.4%; in the data set on Mus musculus [15], “Non-toxic”. For the same molecule, the Activity is 58% in the data set on Rattus norvegicus [16]; 38.2% in the data set on Rattus norvegicus [17]; 80% in the data set with Rattus norvegicus [19]; 64.2% in the data set with Rattus norvegicus [20]; 67.3% with Rattus norvegicus [21]; 50.4% in the data set with Rattus norvegicus [22]. Also, the Activity with Rattus norvegicus [23] was 52.7%. The minimal effective dose in the data set with Mus musculus [3] was found to be 300 mg/kg. Further, the inhibition in vivo at 100 mg/kg in the data set with Mus musculus [4] came out at 59.9%; in the data set with Mus musculus [7], 71.1%; with Mus musculus [12], 58.9%; in the data set with Mus musculus [18] it was 15.7%. Further, the negative logarithm of the IC50 (pIC50) is 3.87 in [5] and less than 6.00 on Cannabinoid receptor 1. Moreover, the “inhibition (INH)” value is given as 65.4% in the data set filed under Rattus norvegicus [9] and 12.5% in the data set listed under Rattus norvegicus [13]. Also, in the data set with Rattus norvegicus [10], the ED50 turned out to be 31.8 mg/kg. The inhibition in data set [14] came to 12.1%.
For the molecule `CCN1CCc2c(c(C(C)(C)C)nn2C(=O)Nc2c(C)cccc2C)C1`, the Activity with Rattus norvegicus [1] was 54.5%; with Rattus norvegicus [2] it was 46.6%; with Rattus norvegicus [6] it was 93.9%; in the data set on Rattus norvegicus [8], 95.5%; in the data set on Rattus norvegicus [11], 61.2%; with Mus musculus [15], “Non-toxic”. The Activity in the data set on Rattus norvegicus [16] amounted to 69.7%; in the data set with Rattus norvegicus [17], 10.4%; in the data set with Rattus norvegicus [19], 84.4%; with Rattus norvegicus [20], 57.8%; in the data set on Rattus norvegicus [21] it was 78.3%; in the data set with Rattus norvegicus [22], 61.6%. For the same molecule, the Activity with Rattus norvegicus [23] was found to be 56%. For the same molecule, in the data set on Mus musculus [3], the minimal effective dose came out at 100 mg/kg. Further, the inhibition in vivo at 100 mg/kg in the data set with Mus musculus [4] is 68%; in the data set with Mus musculus [7] it was 73.7%; in the data set with Mus musculus [12] it was 77.6%; in the data set on Mus musculus [18], 15.7%. Moreover, the pIC50 was 3.99 in data set [5] and less than 6.00 at Cannabinoid receptor 1. Moreover, the “inhibition (INH)” value in the data set filed under Rattus norvegicus [9] was 68.7%; in the data set filed under Rattus norvegicus [13] it was 15.3%. Further, the ED50 in the data set on Rattus norvegicus [10] is 23.6 mg/kg. In data set [14], the inhibition stood at 34.1%.
Turning to `CCN1CCc2c(c(C(C)(C)C)nn2C(=O)Nc2ccc(Br)cc2)C1`, the Activity in the data set on Rattus norvegicus [1] was 58.2%; in the data set on Rattus norvegicus [2] it was 44.9%; in the data set on Rattus norvegicus [6] it was 90.4%; in the data set with Rattus norvegicus [8], 59.8%; in the data set with Rattus norvegicus [11], 65%; in the data set on Mus musculus [15] it was “Non-toxic”. In addition, the Activity with Rattus norvegicus [16] worked out at 50.5%; in the data set with Rattus norvegicus [17], 48.2%; in the data set on Rattus norvegicus [19] it was 66%; in the data set with Rattus norvegicus [20], 43.1%; in the data set on Rattus norvegicus [21], 55.7%; with Rattus norvegicus [22], 44.9%. In addition, the Activity with Rattus norvegicus [23] was 50.6%. For the same molecule, in the data set on Mus musculus [3], the minimal effective dose is 100 mg/kg. Besides, the inhibition in vivo at 100 mg/kg with Mus musculus [4] was 72.1%; in the data set with Mus musculus [7], 72.8%; in the data set with Mus musculus [12], 86.4%; with Mus musculus [18], 0%. The negative-log IC50 (pIC50) in [5] was 4.09; on Cannabinoid receptor 1, 7.30. Further, the “inhibition (INH)” value was 47.8% in the data set listed under Rattus norvegicus [9] and 16.4% in the data set listed under Rattus norvegicus [13]. For the same molecule, the ED50 in the data set with Rattus norvegicus [10] is 29 mg/kg. Further, the inhibition in data set [14] was 39.9%.

What is called inhibition in vivo is the drop in the measured response relative to a control, in per cent. As usually defined, the pIC50 is the negative decadic logarithm of the IC50, by convention in mol/L. What is called ED50 is the midpoint of the dose-response relation. Usually inhibition stands for the percentage by which the read-out fell short of the control.
